According to ChEMBL document CHEMBL1140433, “Design, synthesis, and evaluation of pharmacological properties of cinnamic derivatives as antiatherogenic agents” (2005):

Experiments:
Format in all cases: functional, Homo sapiens
HMEC [1] = experiment: Ability to inhibit HMEC1-mediated LDL oxidation at 10 uM evaluated by TBARS formation in the presence of copper; design: scale not given: the % may be the effect or the level left
In short: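 Human plasma LDL (100 µg apoB/mL) was incubated with subconfluent HMEC-1 in serum-free RPMI-1640 with 1 µM Cu2+ for 6 h at 37 °C. Cells had been serum-starved for 24 h. Compound was added in DMSO just before oxidation, in duplicate. TBARS in the medium were measured fluorimetrically (Yagi), as % of cell-oxidized LDL without antioxidant. Mean of four determinations.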

HMEC [2] = experiment: Cytotoxic effect of LDL oxidized by HMEC1 cells at 10 uM by MTT assay expressed as percentage of viability in unstimulated control
In short: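 LDL (100 µg apoB/mL) was first oxidized by HMEC-1 for 6 h in RPMI with 1 µM Cu2+ and compound at 10 µM. This LDL then stayed on serum-starved HMEC-1 for a 24 h pulse. Viability was read by MTT as % of control cells in fresh RPMI without LDL or antioxidant. Mean of four determinations.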

HMEC [3] = experiment: Ability to inhibit HMEC1-mediated LDL oxidation at 100 uM evaluated by TBARS formation in the absence of copper; design: scale not given: the % may be the effect or the level left
HMEC [4] = experiment: Ability to inhibit HMEC1-mediated LDL oxidation at 10 uM evaluated by TBARS formation in the absence of copper; design: scale not given: the % may be the effect or the level left

Row | Structure (SMILES) | Activity (HMEC [1]) [%] | Activity (HMEC [2]) [%] | Activity (HMEC [3]) [%] | Activity (HMEC [4]) [%]
1 | CCOP(=O)(O)/C=C/c1ccc(O)c(OC)c1 | 52.7 | 21.7 | – | –
2 | CCOP(=O)(O)/C=C/c1cc(OC)c(O)c(OC)c1 | 16 | 45 | – | –
3 | CCOP(=O)(O)/C=C/c1ccc(O)cc1 | 101 | 13.3 | – | –
4 | COc1ccc(/C=C/C(=O)Nc2ccccn2)cc1OC | 100 | 20.7 | – | –
5 | COc1cc(/C=C/C(=O)SCCNC(C)=O)cc(OC)c1O | 12.7 | 88.7 | 8 | 18
6 | CCOP(=O)(/C=C/c1cc(OC)c(O)c(OC)c1)OCC | 13 | 81 | – | –
7 | COc1cc(/C=C/C(=O)SCCNC(C)=O)ccc1O | 40.3 | 69.3 | – | –
8 | CCOP(=O)(/C=C/c1ccc(O)c(OC)c1)OCC | 32.3 | 75.7 | – | –
9 | CCOP(=O)(/C=C/c1ccc(O)cc1)OCC | 77.6 | 65.3 | – | –
10 | COc1ccc(/C=C/C(=O)SCCNC(C)=O)cc1 | 109 | 21.7 | – | –
11 | COc1cc(/C=C/C(=O)NCCc2c[nH]c3ccccc23)ccc1O | 9.6 | 93.6 | – | –
12 | COc1cccc(/C=C/C(=O)Nc2ccccn2)c1 | 61.3 | 48.7 | – | –
13 | CC(=O)NCCSC(=O)/C=C/c1ccc(O)cc1 | 95.6 | 22.6 | – | –
14 | Cc1c(C)c2c(c(C)c1O)CC[C@@](C)(CCC[C@H](C)CCC[C@H](C)CCCC(C)C)O2 [ALPHA-TOCOPHEROL] | 55 | 29 | – | –
15 | CC(C)(Sc1cc(C(C)(C)C)c(O)c(C(C)(C)C)c1)Sc1cc(C(C)(C)C)c(O)c(C(C)(C)C)c1 [PROBUCOL] | 10 | 92 | – | –
